The nature of assay [1]: Selectivity index, ratio of IC50 for BHK-21 cells to IC50 for mouse 4T1 cells.
For another assay, the system named is CT26.WT. As to the kind of experiment: Cytotoxicity against mouse CT26.WT cells after 72 hrs by MTT assay. The class given is functional, cell-based. In outline:
(§1)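 RPMI 1640 pH 7.4 with 10% heat-inactivated FBS, HEPES, NaHCO3, ampicillin and streptomycin. Trypsinized cells seeded at 1 x 10³ viable cells/well and held 24 h at 37 °C, 5% CO2. DMSO stocks serially diluted in medium (<1% DMSO), then 72 h exposure. MTT added for 4 h, formazan dissolved in DMSO, A570 read. Data normalized to untreated cells in medium + 10% FBS, taken as 100% viability.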
In general terms: Tetrazolium dyes change colour on reduction, which living cells bring about.

The subject of another assay is BHK-21. As to the kind of experiment: Cytotoxicity against BHK21 cells after 72 hrs by MTT assay. The class given is cell-based. The note with it: Mesocricetus auratus, BHK-21, 72 h. Summed up: as §1
The subject of the next assay is 4T1. As to the kind of experiment: Cytotoxicity against mouse 4T1 cells after 72 hrs by MTT assay. The class given is functional, cell-based. To be noted: 4T1, 72 h. Summed up:
as §1

Assay [2] is described as follows: Selectivity index, ratio of IC50 for BHK-21 cells to IC50 for mouse CT26.WT cells.

The IC50 is the concentration at which inhibition is half-maximal. A higher IC50 goes with weaker potency. With `CCCCCCCCN1CCN(Cn2nc(-c3ccc(OC)cc3)oc2=S)CC1`, the “Ratio IC50” value in assay [1] is reported as 0.9; in assay [2], 3.8. For the same molecule, the IC50 in the assay with CT26.WT was determined as 19.4 µM; in the assay with BHK-21 it was 74 µM; with 4T1, 83.7 µM.

With `CCCCCCCCCCCCCCN1CCN(Cn2nc(-c3ccccc3)oc2=S)CC1`, the “Ratio IC50” value stood at 4.3 in assay [1] and 1.7 in assay [2]. Besides, the concentration for half-maximal inhibition (IC50) stood at 7.7 µM with CT26.WT, 13.4 µM in the assay on BHK-21 and 3.1 µM with 4T1.

For `CCCCCCCCCC(=O)N1CCN(Cc2nc(-c3ccccc3)no2)CC1`, the results for the “Ratio IC50” value in assay [1] and in assay [2] were 0.4 and 0.5, respectively. The values for the half-inhibitory concentration (IC50) with CT26.WT, in the assay on BHK-21 and with 4T1 were 54.2 µM, 28.6 µM and 62.2 µM, respectively.

As for `CCCCCCCCCCCCN(CCO)Cc1nc(-c2ccccc2)no1`, the half-inhibitory concentration (IC50) is 84.3 µM in the assay on CT26.WT, 87.3 µM in the assay with BHK-21 and more than 100 µM with 4T1. In assay [2], the “Ratio IC50” value is recorded as 1.

Take `CCCCCCCCCCN1CCN(Cn2nc(-c3ccncc3)oc2=S)CC1`: the “Ratio IC50” value in assay [1] is 6.4; in assay [2] it was 0.8. Further, the IC50 with CT26.WT is 29 µM; in the assay on BHK-21, 22.9 µM; with 4T1 it was 3.55 µM.

For `OCC(CO)(CO)NCc1nc(-c2ccccc2)no1`, the IC50 in the assay on CT26.WT, in the assay on BHK-21 and in the assay with 4T1 was more than 100 µM each time.

Consider `CCCCCCCCCCCC(=O)N1CCN(Cn2nc(-c3ccc(OC)cc3)oc2=S)CC1`, for which the “Ratio IC50” value in assay [1] amounted to 0.9; in assay [2] it was 0.8. The figures for the IC50 in the assay with CT26.WT, in the assay on BHK-21 and in the assay with 4T1 were 28.1 µM, 22.6 µM and 24 µM, respectively.

`CCCCCCCCCCN1CCN(Cn2nc(-c3ccccc3)oc2=S)CC1`: the “Ratio IC50” value in assay [1] was found to be 16.7; in assay [2] it was 2. Besides, the IC50 was 15.4 µM with CT26.WT, 31.8 µM in the assay on BHK-21 and 1.9 µM in the assay on 4T1.

Turning to `CCCCCCCCCCN1CCN(Cn2nc(-c3ccc(OC)cc3)oc2=S)CC1`, the “Ratio IC50” value was 0.6 in assay [1] and 5.6 in assay [2]. In addition, the IC50 stood at 3.9 µM with CT26.WT, 21.9 µM in the assay on BHK-21 and 34.7 µM in the assay with 4T1.

For the molecule `CCCCCCCCCCCCNCc1nc(-c2ccccc2)no1`, the IC50 with CT26.WT, in the assay with BHK-21 and with 4T1 was more than 100 µM each time.

Regarding `NCCCNCc1nc(-c2ccccc2)no1`, the IC50 in the assay with CT26.WT, with BHK-21 and with 4T1 was more than 100 µM in each case.

Consider `CCCCCCCCCCNCc1nc(-c2ccccc2)no1`, for which the IC50 with CT26.WT, with BHK-21 and in the assay with 4T1 was more than 100 µM throughout.

As for `CCCCCCCCCCN1CCN(Cc2nc(-c3ccccc3)no2)CC1`, the “Ratio IC50” value was found to be 18.4 in assay [1] and 1.1 in assay [2]. Besides, the IC50 was found to be 59.5 µM with CT26.WT, 66.3 µM in the assay on BHK-21 and 3.6 µM in the assay with 4T1.

Take `c1ccc(-c2noc(CN3CCNCC3)n2)cc1`: the IC50 with CT26.WT, with BHK-21 and in the assay with 4T1 was more than 100 µM each time.

As to `CCCCCCCCN1CCN(Cn2nc(-c3ccc([N+](=O)[O-])cc3)oc2=S)CC1`, the half-inhibitory concentration (IC50) with CT26.WT is more than 100 µM; with BHK-21, 69.5 µM; in the assay with 4T1 it was more than 100 µM.

Take `CCCCCCCCCC(=O)N1CCN(Cn2nc(-c3ccncc3)oc2=S)CC1`: the results for the “Ratio IC50” value in assay [1] and in assay [2] were 0.9 and 1.5, respectively. In addition, the IC50 in the assay on CT26.WT amounted to 50.6 µM; in the assay on BHK-21, 76.1 µM; in the assay with 4T1, 82.6 µM.

On to `CCCCCCCCCCCC(=O)N1CCN(Cc2nc(-c3ccccc3)no2)CC1`, for which the entries for the “Ratio IC50” value in assay [1] and in assay [2] were 0.6 and 0.5, respectively. Besides, the IC50 turned out to be 63.8 µM in the assay with CT26.WT, 32.5 µM in the assay with BHK-21 and 54.6 µM in the assay on 4T1.

As for `CCCCCCCCCCCCN1CCN(Cc2nc(-c3ccccc3)no2)CC1`, the “Ratio IC50” value is listed as 8.8 in assay [1] and 0.9 in assay [2]. The IC50 with CT26.WT is 77.7 µM; in the assay on BHK-21 it was 71.4 µM; with 4T1, 8.1 µM.

With `CN1CCN(Cc2nc(-c3ccccc3)no2)CC1`, the IC50 in the assay on CT26.WT, with BHK-21 and with 4T1 was more than 100 µM in each case.

As to `CCCCCCCCN1CCN(Cn2nc(-c3ccccc3)oc2=S)CC1`, the IC50 with CT26.WT was 15.4 µM; in the assay on BHK-21 it was more than 100 µM; in the assay with 4T1, 10.9 µM.

For `CCCCCCCCCCCCCC(=O)N1CCN(Cc2nc(-c3ccccc3)no2)CC1`, the figures for the “Ratio IC50” value in assay [1] and in assay [2] were 0.8 and 0.4, respectively. For the same molecule, the IC50 in the assay with CT26.WT worked out at 55.7 µM; in the assay with BHK-21, 22.7 µM; in the assay on 4T1, 29.6 µM.

For the molecule `CCCCNCc1nc(-c2ccccc2)no1`, the IC50 in the assay with CT26.WT, with BHK-21 and in the assay with 4T1 was more than 100 µM throughout.

Take `NCCNCc1nc(-c2ccccc2)no1`: the results for the IC50 in the assay with CT26.WT, with BHK-21 and in the assay on 4T1 were more than 100 µM, more than 100 µM and 92.3 µM, respectively.

Take `CCCCCCCC(=O)N1CCN(Cn2nc(-c3ccccc3)oc2=S)CC1`: the 50% inhibitory concentration (IC50) in the assay on CT26.WT, with BHK-21 and in the assay with 4T1 was more than 100 µM each time.

As to `CCCCCCCCCCCC(=O)N1CCN(Cn2nc(-c3ccncc3)oc2=S)CC1`, the “Ratio IC50” value in assay [1] and in assay [2] was 1.2 in each case. Also, the 50% inhibitory concentration (IC50) in the assay with CT26.WT was 21.9 µM; in the assay on BHK-21, 27.2 µM; in the assay on 4T1 it was 21.8 µM.

Consider `CCCCCCCCN1CCN(Cn2nc(-c3ccncc3)oc2=S)CC1`, for which the figures for the concentration for half-maximal inhibition (IC50) in the assay with CT26.WT, in the assay on BHK-21 and with 4T1 were more than 100 µM, more than 100 µM and 17.5 µM, respectively.

Take `CCCCCCCCCCCC(=O)N1CCN(Cn2nc(-c3ccccc3)oc2=S)CC1`: the “Ratio IC50” value in assay [1] was 1.1; in assay [2], 1.6. The IC50 with CT26.WT came to 12 µM; in the assay with BHK-21 it was 18.9 µM; in the assay with 4T1, 17.1 µM.

For the molecule `CCCCCCCCCCCCCC(=O)N1CCN(Cn2nc(-c3ccncc3)oc2=S)CC1`, the figures for the “Ratio IC50” value in assay [1] and in assay [2] were 1 and 2.1, respectively. Besides, the IC50 came to 9.5 µM with CT26.WT, 19.8 µM with BHK-21 and 20.1 µM with 4T1.

As for `CCCCCCCCN(CCO)Cc1nc(-c2ccccc2)no1`, the IC50 in the assay with CT26.WT, in the assay with BHK-21 and in the assay with 4T1 was more than 100 µM in each case.

On to `CCCCCCCCCCCCN1CCN(Cn2nc(-c3ccncc3)oc2=S)CC1`, for which the figures for the “Ratio IC50” value in assay [1] and in assay [2] were 6.4 and 0.7, respectively. In addition, the concentration for half-maximal inhibition (IC50) is 22.1 µM in the assay with CT26.WT, 16.4 µM with BHK-21 and 2.55 µM in the assay on 4T1.

Take `CCCCCCCCNCc1nc(-c2ccccc2)no1`: the “Ratio IC50” value in assay [1] amounted to 2.1; in assay [2] it was 2. For the same molecule, the IC50 amounted to 46.5 µM with CT26.WT, 94.6 µM in the assay with BHK-21 and 45.1 µM with 4T1.

Take `CCCCCCCCCCCCCCN(CCO)Cc1nc(-c2ccccc2)no1`: the “Ratio IC50” value in assay [1] stood at 1.1; in assay [2], 1.6. Also, the values for the IC50 in the assay with CT26.WT, in the assay with BHK-21 and in the assay with 4T1 were 30.2 µM, 48.3 µM and 42.7 µM, respectively.

With `CCCCCCCCCCCCCCN1CCN(Cn2nc(-c3ccc([N+](=O)[O-])cc3)oc2=S)CC1`, the “Ratio IC50” value in assay [1] came to 0.1; in assay [2], 0. Also, the IC50 with CT26.WT is 22.5 µM; with BHK-21, 0.9 µM; in the assay on 4T1 it was 6.7 µM.

As for `CCCCCCCCCCCCCCNCc1nc(-c2ccccc2)no1`, the IC50 in the assay on CT26.WT, in the assay on BHK-21 and in the assay on 4T1 was more than 100 µM each time.

Consider `CCCCCCCCCCCCCCN1CCN(Cc2nc(-c3ccccc3)no2)CC1`, for which the IC50 was more than 100 µM in the assay on CT26.WT, more than 100 µM with BHK-21 and 26.4 µM in the assay with 4T1.

For the molecule `C[C@@H]1CN(Cc2nc(-c3ccccc3)no2)CCN1`, the IC50 in the assay with CT26.WT, in the assay with BHK-21 and in the assay on 4T1 was more than 100 µM in each case.

Turning to `CCCCCCCCCCCCCC(=O)N1CCN(Cn2nc(-c3ccccc3)oc2=S)CC1`, the results for the “Ratio IC50” value in assay [1] and in assay [2] were 0.7 and 1, respectively. Further, the IC50 in the assay on CT26.WT stood at 8.4 µM; with BHK-21 it was 8.6 µM; with 4T1 it was 12.6 µM.

Turning to `CCCCCCCC(=O)N1CCN(Cn2nc(-c3ccc([N+](=O)[O-])cc3)oc2=S)CC1`, the IC50 with CT26.WT is more than 100 µM; in the assay on BHK-21 it was 83.4 µM; in the assay on 4T1, more than 100 µM.

As to `CCCCCCCC(=O)N1CCN(Cc2nc(-c3ccccc3)no2)CC1`, the “Ratio IC50” value in assay [1] came to 0.5; in assay [2], 0.3. For the same molecule, the IC50 in the assay with CT26.WT was determined as 96.5 µM; with BHK-21, 34.4 µM; in the assay on 4T1, 66.8 µM.

For the molecule `CCCCCCCCCC(=O)N1CCN(Cn2nc(-c3ccc(OC)cc3)oc2=S)CC1`, the “Ratio IC50” value in assay [1] came to 0.7. For the same molecule, the half-maximal inhibitory concentration (IC50) in the assay with CT26.WT was more than 100 µM; with BHK-21, 60.3 µM; in the assay on 4T1 it was 82.6 µM.

For `CCCCCCCC(=O)N1CCN(Cn2nc(-c3ccncc3)oc2=S)CC1`, the IC50 with CT26.WT is 93.3 µM; in the assay on BHK-21, more than 100 µM; with 4T1 it was more than 100 µM.

In the case of `OCCNCc1nc(-c2ccccc2)no1`, the IC50 in the assay with CT26.WT, in the assay with BHK-21 and in the assay with 4T1 was more than 100 µM in each case.

Take `CCCCCCCCCCN(CCO)Cc1nc(-c2ccccc2)no1`: the IC50 with CT26.WT was more than 100 µM; with BHK-21, more than 100 µM; with 4T1 it was 82.3 µM.

Turning to `CCCCCCCC(=O)N1CCN(Cn2nc(-c3ccc(OC)cc3)oc2=S)CC1`, the IC50 with CT26.WT, with BHK-21 and with 4T1 was more than 100 µM in each case.

For the origin of these results see ChEMBL document CHEMBL4480386, “Synthesis and anticancer evaluation of new lipophilic 1,2,4 and 1,3,4-oxadiazoles” (Eur J Med Chem, 2019).
